# Test results: ChEMBL document CHEMBL4689842, “EUbOPEN Chemogenomics Library wave 1” (2021)
# “And” between values parts separate entries of the source, which are not always exact repeats. Equal values may be shown once.
# System: Fibroblast
# Test: Multiplex assay against human fibroblast
# Format: toxicity, cell-based
# How it was run: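 Live cells were stained at seeding with Hoechst33342, BioTracker Green Microtubule Cytoskeleton Dye, MitoTracker Red and Annexin V Alexa Fluor 680. Following compound addition, they were imaged on a CQ1 microscope at 37°C and 5% CO2 and gated by CellPathfinder machine learning into Hoechst high-intensity objects or normal cells, with normal cells split into healthy, pyknosed or fragmented nuclei and pyknosed cells into mitotic or apoptotic. Tubulin, mitochondrial-mass and membrane-permeability phenotypes are per cents of healthy-nucleus cells.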
# [1] = 12 h, 1 µM, compound concentration 1 uM, replicate 1
# [2] = 12 h, 1 µM, compound concentration 1 uM, replicate 2
# [3] = 12 h, 10 µM, compound concentration 10 uM, replicate 1
# [4] = 12 h, 10 µM, compound concentration 10 uM, replicate 2
# [5] = 24 h, 1 µM, compound concentration 1 uM, replicate 1
# [6] = 24 h, 1 µM, compound concentration 1 uM, replicate 2
# [7] = 24 h, 10 µM, compound concentration 10 uM, replicate 1
# [8] = 24 h, 10 µM, compound concentration 10 uM, replicate 2
# [9] = 48 h, 1 µM, compound concentration 1 uM, replicate 1
# [10] = 48 h, 1 µM, compound concentration 1 uM, replicate 2
# [11] = 48 h, 10 µM, compound concentration 10 uM, replicate 1
# [12] = 48 h, 10 µM, compound concentration 10 uM, replicate 2
smiles,measurement,setting,value
CS(=O)(=O)N1CCCC(NC(=O)[C@H](CCC2CCCCC2)NC(=O)c2ccc(CNc3ncnc4c3nnn4-c3ccccc3)cc2)C1 (stereo not given in full) [SR-301],Population Apoptotic (%),[1],58% and 60% and 56%
same,Population Fragmented Nuclei (%),[1],22% and 18% and 20%
same,Population Healthy Nuclei (%),[1],31% and 27% and 35%
same,Population Hoechst High Intensity Objects (%),[1],21% and 15% and 12%
same,Population Membrane Permeable-Phenotype (%),[1],16% and 32% and 28%
same,Population Mitochondria Different-Phenotype (%),[1],13% and 12% and 26%
same,Population Mitotic Cells (%),[1],41% and 39% and 43%
same,Population Normal (%),[1],78% and 84% and 87%
same,Population Pyknosed Nuclei (%),[1],46% and 53% and 44%
same,Population Tubulin-Different-Phenotype (%),[1],47% and 61% and 57%
same,Total Cell Count,[1],146 and 134
same,Population Apoptotic (%),[2],25% and 63% and 33%
same,Population Fragmented Nuclei (%),[2],14% and 11% and 7%
same,Population Healthy Nuclei (%),[2],81% and 70% and 89%
same,Population Mitochondria Different-Phenotype (%),[2],20% and 14% and 10%
same,Population Mitotic Cells (%),[2],75% and 36% and 66%
same,Population Normal (%),[2],80% and 86% and 94%
same,Population Tubulin-Different-Phenotype (%),[2],21% and 19% and 12%
same,Total Cell Count,[2],135 and 58 and 69
same,Population Apoptotic (%),[3],94% and 85% and 73%
same,Population Fragmented Nuclei (%),[3],34% and 37% and 21%
same,Population Healthy Nuclei (%),[3],20% and 17% and 28%
same,Population Hoechst High Intensity Objects (%),[3],19% and 17% and 12%
same,Population Membrane Permeable-Phenotype (%),[3],36% and 16% and 19%
same,Population Mitochondria Different-Phenotype (%),[3],20% and 25% and 36%
same,Population Normal (%),[3],80% and 82% and 87%
same,Population Pyknosed Nuclei (%),[3],45% and 44% and 50%
same,Population Tubulin-Different-Phenotype (%),[3],32% and 48% and 51%
same,Total Cell Count,[3],153 and 216 and 163
same,Population Apoptotic (%),[4],80% and 75% and 41%
same,Population Fragmented Nuclei (%),[4],39% and 27%
same,Population Healthy Nuclei (%),[4],25% and 58%
same,Population Membrane Permeable-Phenotype (%),[4],61% and 54% and 30%
same,Population Mitochondria Different-Phenotype (%),[4],66% and 54% and 34%
same,Population Mitotic Cells (%),[4],20% and 25% and 58%
same,Population Normal (%),[4],89% and 95% and 97%
same,Population Pyknosed Nuclei (%),[4],39% and 47% and 20%
same,Population Tubulin-Different-Phenotype (%),[4],55% and 54% and 34%
same,Total Cell Count,[4],89 and 86 and 105
same,Population Apoptotic (%),[5],58% and 59% and 61%
same,Population Fragmented Nuclei (%),[5],20% and 24% and 25%
same,Population Healthy Nuclei (%),[5],39% and 33% and 42%
same,Population Hoechst High Intensity Objects (%),[5],18% and 10%
same,Population Membrane Permeable-Phenotype (%),[5],35% and 23% and 20%
same,Population Mitochondria Different-Phenotype (%),[5],17% and 9% and 18%
same,Population Mitotic Cells (%),[5],41% and 40% and 38%
same,Population Normal (%),[5],81% and 89%
same,Population Pyknosed Nuclei (%),[5],41% and 42% and 31%
same,Population Tubulin-Different-Phenotype (%),[5],53% and 66% and 52%
same,Total Cell Count,[5],123 and 142 and 153
same,Population Fragmented Nuclei (%),[6],12% and 7%
same,Population Healthy Nuclei (%),[6],78% and 80% and 86%
same,Population Membrane Permeable-Phenotype (%),[6],7% and 6% and 3%
same,Population Mitochondria Different-Phenotype (%),[6],20% and 10% and 8%
same,Population Mitotic Cells (%),[6],87% and 60% and 55%
same,Population Normal (%),[6],80% and 95% and 96%
same,Population Pyknosed Nuclei (%),[6],9% and 12% and 6%
same,Population Tubulin-Different-Phenotype (%),[6],13% and 26% and 14%
same,Total Cell Count,[6],148 and 64 and 84
same,Population Apoptotic (%),[7],84% and 87%
same,Population Fragmented Nuclei (%),[7],31% and 40% and 42%
same,Population Healthy Nuclei (%),[7],24% and 22%
same,Population Hoechst High Intensity Objects (%),[7],20% and 15% and 21%
same,Population Membrane Permeable-Phenotype (%),[7],23% and 21% and 17%
same,Population Mitochondria Different-Phenotype (%),[7],43% and 48% and 34%
same,Population Mitotic Cells (%),[7],15% and 12%
same,Population Normal (%),[7],79% and 84% and 78%
same,Population Pyknosed Nuclei (%),[7],43% and 36% and 35%
same,Population Tubulin-Different-Phenotype (%),[7],63% and 53% and 68%
same,Total Cell Count,[7],154 and 214 and 166
same,Population Apoptotic (%),[8],91% and 94% and 89%
same,Population Fragmented Nuclei (%),[8],25% and 32% and 19%
same,Population Hoechst High Intensity Objects (%),[8],9%
same,Population Mitotic Cells (%),[8],8% and 5% and 10%
same,Population Normal (%),[8],90%
same,Population Pyknosed Nuclei (%),[8],49% and 50% and 21%
same,Total Cell Count,[8],98 and 89 and 110
same,Population Apoptotic (%),[9],75% and 70%
same,Population Fragmented Nuclei (%),[9],38% and 39% and 30%
same,Population Healthy Nuclei (%),[9],46% and 41%
same,Population Hoechst High Intensity Objects (%),[9],25% and 18%
same,Population Membrane Permeable-Phenotype (%),[9],32% and 27% and 25%
same,Population Mitochondria Different-Phenotype (%),[9],8% and 9% and 10%
same,Population Mitotic Cells (%),[9],25% and 30%
same,Population Normal (%),[9],74% and 81%
same,Population Pyknosed Nuclei (%),[9],16% and 19% and 23%
same,Population Tubulin-Different-Phenotype (%),[9],43% and 48% and 50%
same,Total Cell Count,[9],135 and 127 and 148
same,Population Apoptotic (%),[10],100% and 60%
same,Population Fragmented Nuclei (%),[10],19% and 21% and 22%
same,Population Healthy Nuclei (%),[10],80% and 73% and 75%
same,Population Hoechst High Intensity Objects (%),[10],8% and 7% and 5%
same,Population Membrane Permeable-Phenotype (%),[10],20% and 15% and 13%
same,Population Mitochondria Different-Phenotype (%),[10],3% and 1%
same,Population Normal (%),[10],91% and 92% and 94%
same,Population Pyknosed Nuclei (%),[10],0% and 4% and 1%
same,Population Tubulin-Different-Phenotype (%),[10],39% and 17% and 40%
same,Total Cell Count,[10],131 and 116 and 118
same,Population Apoptotic (%),[11],85% and 83% and 92%
same,Population Fragmented Nuclei (%),[11],41% and 44% and 50%
same,Population Healthy Nuclei (%),[11],22% and 29% and 25%
same,Population Hoechst High Intensity Objects (%),[11],20% and 26%
same,Population Membrane Permeable-Phenotype (%),[11],32% and 23%
same,Population Mitochondria Different-Phenotype (%),[11],40% and 48% and 30%
same,Population Mitotic Cells (%),[11],15% and 16% and 7%
same,Population Normal (%),[11],79% and 73%
same,Population Pyknosed Nuclei (%),[11],35% and 25%
same,Population Tubulin-Different-Phenotype (%),[11],48% and 44% and 53%
same,Total Cell Count,[11],141 and 195
same,Population Apoptotic (%),[12],84% and 100% and 94%
same,Population Fragmented Nuclei (%),[12],51% and 53%
same,Population Healthy Nuclei (%),[12],35% and 24% and 30%
same,Population Hoechst High Intensity Objects (%),[12],16% and 29%
same,Population Membrane Permeable-Phenotype (%),[12],34% and 14% and 27%
same,Population Mitochondria Different-Phenotype (%),[12],78% and 85% and 72%
same,Population Mitotic Cells (%),[12],0% and 5%
same,Population Normal (%),[12],83% and 70%
same,Population Pyknosed Nuclei (%),[12],20% and 24% and 15%
same,Population Tubulin-Different-Phenotype (%),[12],34% and 32% and 54%
same,Total Cell Count,[12],89 and 137 and 153
